Entries after “also recorded” stand apart in the source; their conditions may differ. No end group written: not given here.

One assay concerns the target T1, Med15 ABD3 (Saccharomyces cerevisiae, UniProt P19659).
T1 sequence (P19659 484-651): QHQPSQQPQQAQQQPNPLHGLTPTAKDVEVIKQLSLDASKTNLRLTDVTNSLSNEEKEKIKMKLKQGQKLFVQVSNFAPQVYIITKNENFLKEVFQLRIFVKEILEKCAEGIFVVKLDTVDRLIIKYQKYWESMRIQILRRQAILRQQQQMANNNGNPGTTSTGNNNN
Briefly: ITC binding, Med15 ABD3. Also on record: species or system S. cerevisiae. As to conditions: 20 mM KH2PO4 (pH 7.5), 200 mM KCl, nAD 0.111 mM vs ABD3 1.12 mM, ABD3 0.236 mM vs cAD 2.35 mM, single binding site model. The essentials: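 ITC was run on a MicroCal ITC200 in 20 mM KH2PO4 (pH 7.5), 200 mM KCl. In one run, Gcn4 nAD in the cell (0.111 mM) was titrated with Med15 ABD3 from the syringe (1.12 mM). In the other, ABD3 in the cell (0.236 mM) was titrated with Gcn4 cAD (2.35 mM). Data were fitted with a single binding site model.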

Assay [1] concerns the target T2, Med15 ABD1 (Saccharomyces cerevisiae, UniProt P19659).
T2 sequence (P19659 158-238 limits assumed): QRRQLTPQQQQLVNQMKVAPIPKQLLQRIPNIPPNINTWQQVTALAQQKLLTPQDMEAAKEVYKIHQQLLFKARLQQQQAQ
To be noted: ITC; 20 mM KH2PO4 (pH 7.5), 200 mM KCl; cAD; ref Brzovic et al., 2011; cited from earlier work.

Another assay addresses T3, Med15 KIX (Saccharomyces cerevisiae, UniProt P19659).
T3 sequence (P19659 6-91): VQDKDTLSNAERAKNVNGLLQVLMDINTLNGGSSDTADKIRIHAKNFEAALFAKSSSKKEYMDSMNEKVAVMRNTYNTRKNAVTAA
To be noted: FP; Oregon Green 488-labeled Gcn4 peptide; ref Herbig et al., 2010; cited from earlier work.

For assay [2], the target named is T4, Med15 ABD2 (Saccharomyces cerevisiae, UniProt P19659).
T4 sequence (P19659 277-368): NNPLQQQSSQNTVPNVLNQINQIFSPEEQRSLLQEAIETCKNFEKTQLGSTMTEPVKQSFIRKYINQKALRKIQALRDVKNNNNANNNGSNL
The assay is described as follows: Fluorescence polarization binding, Med15 ABD2. Also on record: species or system S. cerevisiae. A digest of the protocol:
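Gcn4 AD peptides (nAD, cAD, tAD) labelled with Oregon Green 488 were titrated with Med15 ABD2, giving 15 concentrations spanning 0–250 μM for tAD. Proteins were size-exclusion purified into 20 mM KH2PO4 (pH 7.5), 200 mM KCl. Polarization was measured on a Beacon 2000. Kd was fitted with a one-site total binding model including a nonspecific term and background.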

The target in assay [3] is T4, Med15 ABD2. Briefly: ITC binding, Med15 ABD2. Also on record: species or system S. cerevisiae. To be noted: 20 mM KH2PO4 (pH 7.5), 200 mM KCl, nAD 0.111 mM vs ABD2 1.60 mM, ABD2 0.224 mM vs cAD 2.35 mM, not measurable due to weak binding or low heats of binding.
In assay [4] the target is T2, Med15 ABD1. As to conditions: ref Brzovic et al., 2011; cited from earlier work.
The target of assay [5] is T2, Med15 ABD1. Briefly: NMR competition: unlabeled cAD added to 15N-tAD + ABD1. The format is binding, S. cerevisiae. To be noted: (1H,15N)-HSQC.

Consider “STDSTPMFEYENLEDNSKEWTSLFDNDIPVTTDD [cAD]”, for which the results for the Kd result at Med15 ABD3, on Med15 KIX and on Med15 ABD2 [3] were “unable to measure”, “neither nAD nor cAD showed detectable KIX binding; also recorded: unable to measure” and “unable to measure”, respectively. Besides, the ΔS on Med15 ABD1 [1] is given as 4.58 cal/mol/deg. Moreover, the “weaker binding (cAD to ABD2) than the other pairwise interactions” value on Med15 ABD2 [2] is given as ~ 10 fold. Further, the “affinity for ABD2 (in words)” value at Med15 ABD2 [2] (compared with nAD or tAD) is listed as “substantially weaker affinity”. Moreover, at Med15 ABD1 [4], the “helical structure upon ABD1 binding, residues 117–125” value is recorded as “adopt helical structure”. Also, the “competition with 15N-tAD for ABD1” value on Med15 ABD1 [5] is “cAD can compete off both cAD and nAD residues”.

Source of the values: paper PMC5908246 (Cell reports, 2018).
